# What was measured:
# [1] = Human bioavailability study: 24 h urinary excretion; type: in vivo; conditions: humans; for 24 h urinary excretion, Snack: after 75 g baked snack; for 24 h urinary excretion, Snack / 24 h urinary excretion, Vegetable meal: per mg intake of corresponding compound; for 24 h urinary excretion, Vegetable meal: after 461 g vegetable meal
# Summary of the method: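 Adult volunteers fasted overnight (≥10 h), then gave a fasted blood sample and spot urine. Each study meal was eaten within a targeted 15 min under nurse supervision. Urine was collected over 24 h postprandially, extracted liquid-liquid and analysed by LCMS for aglycones plus glucuronide, glucoside and sulfate conjugates. Results were expressed per mg intake, and the two meals were compared by paired t-test.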
# [2] = Determination of phytochemicals in food products; conditions: for change during the baking process (dough to final product): snack ratio broccoli:onion:carrot:parsley = 2.1:5.5:11.4:1
# Caco-2/TC7 cells = assay: Uptake of quercetin and apigenin by Caco-2/TC7 cells from digestates; type: in vitro ADME; conditions: all digestates and DMEM-only control; p < 0.05
# Summary of the method: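 Clear supernatants from simplified simulated stomach/small-intestine digestion (with amylase) were diluted 1:1 in DMEM and applied to Caco-2/TC7 cells; DMEM with 40 µM quercetin or apigenin served as control. Uptake was summed from metabolites in medium, metabolites in cells and aglycone in cells, and the rate was this total divided by time. Mean ± SD, n = 3.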
# Caco-2/TC7 monolayer = assay: Transport; type: in vitro ADME; conditions: p < 0.05
# Summary of the method: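 Snack or vegetable-mix samples went through a simplified simulated gastric/small-intestinal digestion including amylase, run to completion and centrifuged to clear supernatant. Supernatant mixed 1:1 with DMEM was applied to Caco-2/TC7 monolayers; DMEM with 40 µM quercetin or apigenin served as the buffer control. Papp = (dQ/dt)/(Co·A), from total basolateral metabolites plus aglycone; mean ± SD, n = 3.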
# [3] = ref Rothwell, Day, & Morgan, 2005; cited from earlier work
# [4] = In vitro gastric-duodenal digestion; type: in vitro ADME; conditions: both snack and vegetable meals
SMILES,"24 h urinary excretion, Difference (absolute) vegetable meal vs snack [1] [nmol per mg intake]","urinary levels in 24 h urine, snack versus vegetable meal (paired t-test) [1]","24 h urinary excretion, Snack [1] [nmol/mg intake]","24 h urinary excretion, Vegetable meal [1] [nmol/mg intake]",other results
"COc1cc(-c2oc3cc(O)cc(O)c3c(=O)c2O[C@@H]2O[C@H](C(=O)O)[C@@H](O)[C@H](O)[C@H]2O)ccc1O [IR-3-GlcA, isorhamnetin-3-glucuronide]",1.07,significantly differed,1.60 ± 2.0,2.67 ± 2.7,–
"O=c1c(O[C@@H]2O[C@H](CO)[C@@H](O)[C@H](O)[C@H]2O)c(-c2ccc(O)c(O)c2)oc2cc(O)cc(O)c12 [Quercetin-3-Glc, quercetin-3-O-glucoside]",0.03,–,0.04 ± 0.1,0.07 ± 0.1,–
O=c1cc(-c2ccc(O)cc2)oc2cc(O)cc(O)c12 [apigenin],0.19,not significantly different,3.37 ± 6.6,3.55 ± 4.6,change during the baking process (dough to final product) [2]: +6%; rate of uptake compared to quercetin (Caco-2/TC7 cells): significantly higher; Papp compared to quercetin (Caco-2/TC7 monolayer): higher; lipophilicity compared to quercetin [3]: higher lipophilicity
"O=c1cc(-c2ccc(O)cc2)oc2cc(O[C@@H]3O[C@H](CO)[C@@H](O)[C@H](O)[C@H]3O)cc(O)c12 [A-7-Glc, apigenin-7-O-glucoside]",0.05,–,0.15 ± 0.4,0.21 ± 0.3,–
C[S+]([O-])CCCCN=C=S (stereo not drawn) [Sulforaphane],7.47,–,36.25 ± 27.9,43.72 ± 44.2,–
CC1=C(/C=C/C(C)=C/C=C/C(C)=C/C=C/C=C(C)/C=C/C=C(C)/C=C/C2=C(C)CCCC2(C)C)C(C)(C)CCC1 [β-carotene],–,–,–,–,"yield in the final product ([2]; dough with only carrots, after baking): 31.8 % (w/w); threshold value above which lost during the baking process ([2]; final snack product): 10–13 mg per 100 g dry matter; present in the liquid phase after in vitro digestion [4]: no detectable"
O=c1c(O)c(-c2ccc(O)c(O)c2)oc2cc(O)cc(O)c12 [quercetin],0.38,not significantly different,0.34 ± 0.7,0.72 ± 1.3,change during the baking process (dough to final product) [2]: +12%
O=C(O)[C@H]1O[C@@H](Oc2cc(O)c3c(=O)cc(-c4ccc(O)cc4)oc3c2)[C@H](O)[C@@H](O)[C@@H]1O [A-7-GlcA],0.99,–,6.32 ± 8.1,5.33 ± 6.6,–
CC1=C[C@H](O)CC(C)(C)[C@H]1/C=C/C(C)=C/C=C/C(C)=C/C=C/C=C(C)/C=C/C=C(C)/C=C/C1=C(C)C[C@@H](O)CC1(C)C [lutein],–,–,–,–,present in the liquid phase after in vitro digestion [4]: around 0.4 mg
"O=C(O)[C@H]1O[C@@H](Oc2c(-c3ccc(O)c(O)c3)oc3cc(O)cc(O)c3c2=O)[C@H](O)[C@@H](O)[C@@H]1O [Quercetin-3-GlcA, quercetin-3-glucuronide]",0.23,–,4.17 ± 3.3,4.40 ± 2.5,–
C[S+]([O-])CCCC/C(=N\OS(=O)(=O)O)S[C@@H]1O[C@H](CO)[C@@H](O)[C@H](O)[C@H]1O (stereo partly drawn) [glucoraphanin],–,not significantly different,–,–,change during the baking process (dough to final product) [2]: −14%
O=c1c(OS(=O)(=O)O)c(-c2ccc(O)c(O)c2)oc2cc(O)cc(O)c12 [Quercetin-3-sulfate],0.79,–,2.58 ± 1.9,3.36 ± 1.8,–
"CC(=O)N[C@@H](CSC(=S)NCCCC[S+](C)[O-])C(=O)O (stereo partly drawn) [Sulforaphane-NAC, sulforaphane-N-acetyl-cysteine]",236.4,approached significance,272.17 ± 280.8,508.54 ± 450.9,–
